Test results taken from ChEMBL document CHEMBL4414551, “Design, Synthesis, and Biological Evaluation of Substituted 4,6-Dihydrospiro[[1,2,3]triazolo[4,5-b]pyridine-7,3'-indoline]-2',5(3H)-dione Analogues as Potent NS4B Inhibitors for the Treatment of Dengue Virus Infection” (J Med Chem, 2019).

Tests used:
[1] = Cytotoxicity in human HuH7 replicon cells infected with Dengue virus 2 NGC assessed as reduction in cell viability incubated for 48 hrs by Cell-titer-Glo reagent based assay; set-up: species or system Huh-7
Summary of the method: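 Huh7 cells or Huh7 replicon cells plated, then held at 37 °C with 5% CO₂ overnight. Exposed to 2-fold serial compound dilutions for 48 h, in duplicate. Viability read with CellTiter-Glo and normalized to 0.45% DMSO wells set at 100%. CC50 from four-parameter logistic fit.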

dengue virus type 4 = experiment: Antiviral activity against Dengue virus 4 D4MY01-22713 infected in human HuH7 replicon cells expressing Renilla luciferase and neomycin-resistance genes assessed as reduction in viral replication incubated for 48 hrs by luciferase reporter replicon-based assay; assay type: functional, organism-based; details: D4MY01-22713, Huh-7, 48 h
Summary of the method: (§1)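 Huh7 cells stably carrying a Renilla luciferase/neomycin-resistance replicon (DENV-1 WestPac, DENV-2 NGC, DENV-3 D3MY05-34640 or DENV-4 D4MY01-22713). Cells seeded at 10k per well and incubated overnight at 37 °C, 5% CO2. Then exposed to 2-fold serial compound dilutions for 48 h, in duplicate. Luciferase read with a live-cell substrate. EC50 from four-parameter logistic fit.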

dengue virus type 3 = experiment: Antiviral activity against Dengue virus 3 D3MY05-34640 infected in human HuH7 replicon cells expressing Renilla luciferase and neomycin-resistance genes assessed as reduction in viral replication incubated for 48 hrs by luciferase reporter replicon-based assay; assay type: functional, organism-based; details: D3MY05-34640, Huh-7, 48 h; summary of the method: as §1
dengue virus type 2 = experiment: Antiviral activity against Dengue virus 2 NGC infected in human HuH7 replicon cells expressing Renilla luciferase and neomycin-resistance genes assessed as reduction in viral replication incubated for 48 hrs by luciferase reporter replicon-based assay; assay type: functional, organism-based; details: Huh-7, 48 h; summary of the method: as §1
dengue virus type 1 = experiment: Antiviral activity against Dengue virus 1 WestPac infected in human HuH7 replicon cells expressing Renilla luciferase and neomycin-resistance genes assessed as reduction in viral replication incubated for 48 hrs by luciferase reporter replicon-based assay; assay type: functional, organism-based; details: Huh-7, 48 h; summary of the method: as §1

| Structure (SMILES) | CC50 at 48 h [1] [nM] | EC50 (dengue virus type 4) [nM] | EC50 (dengue virus type 3) [nM] | EC50 (dengue virus type 2) [nM] | EC50 (dengue virus type 1) [nM] |
| --- | --- | --- | --- | --- | --- |
| C[C@@H](c1ccc(Cl)cc1)n1nnc2c1NC(=O)C[C@]21C(=O)N(CCc2ccccc2)c2ccc(Cl)cc21 | > 10000 | > 5000 | 190 | 600 | 1100 |
| C[C@@H](c1ccc(Cl)cc1)n1nnc2c1NC(=O)C[C@]21C(=O)N(C)c2ccc(Cl)cc21 | > 10000 | > 5000 | 4 | 19 | > 5000 |
| C[C@@H](c1ccc(Cl)cc1)n1nnc2c1NC(=O)C[C@]21C(=O)N(Cc2cc(C(C)(C)C)cc(C(C)(C)C)c2)c2ccc(Cl)cc21 | > 10000 | 4900 | 5900 | > 10000 | 4600 |
| C[C@@H](c1ccc(Cl)cc1)n1nnc2c1NC(=O)C[C@]21C(=O)Nc2ccc(Cl)cc21 | > 10000 | > 5000 | 10 | 39 | > 5000 |
| C[C@@H](c1ccc(Cl)cc1)n1nnc2c1NC(=O)C[C@]21C(=O)N(CCCN(C)C)c2ccc(Cl)cc21 | > 10000 | > 5000 | 1 | 25 | > 5000 |
| C[C@@H](c1ccc(Cl)cc1)n1nnc2c1NC(=O)C[C@]21C(=O)N(CCCCCl)c2ccc(Cl)cc21 | > 10000 | > 5000 | 19 | 73 | > 5000 |
| Cc1ccc(CN2C(=O)[C@]3(CC(=O)Nc4c3nnn4[C@@H](C)c3ccc(Cl)cc3)c3cc(Cl)ccc32)cn1 | > 10000 | > 5000 | 11 | 150 | > 5000 |
| CC(C)N1C(=O)C[C@]2(C(=O)Nc3ccc(Cl)cc32)c2nnn([C@@H](C)c3ccc(Cl)cc3)c21 | > 10000 | 4400 | 310 | 860 | 2100 |
| COC(=O)CN1C(=O)C[C@]2(C(=O)Nc3ccc(Cl)cc32)c2nnn([C@@H](C)c3ccc(Cl)cc3)c21 | > 10000 | > 10000 | 2700 | > 10000 | > 10000 |
| C[C@@H](c1ccc(Cl)cc1)n1nnc2c1NC(=O)C[C@]21C(=O)N(CCCCN(C)C)c2ccc(Cl)cc21 | > 10000 | > 5000 | 38 | 190 | > 5000 |
| COc1cc(CN2C(=O)[C@]3(CC(=O)Nc4c3nnn4[C@@H](C)c3ccc(Cl)cc3)c3cc(Cl)ccc32)cc(OC)c1 | > 10000 | 7400 | 790 | 3100 | 3400 |
| CCCCCCN1C(=O)[C@]2(CC(=O)Nc3c2nnn3[C@@H](C)c2ccc(Cl)cc2)c2cc(Cl)ccc21 | > 10000 | > 5000 | 140 | 810 | 830 |
| COc1cccc(CN2C(=O)[C@]3(CC(=O)Nc4c3nnn4[C@@H](C)c3ccc(Cl)cc3)c3cc(Cl)ccc32)c1 | > 10000 | 6200 | 87 | 830 | 2600 |
| COCCCN1C(=O)C[C@]2(C(=O)Nc3ccc(Cl)cc32)c2nnn([C@@H](C)c3ccc(Cl)cc3)c21 | > 10000 | > 10000 | 910 | 8700 | > 10000 |
| CC#CCN1C(=O)[C@]2(CC(=O)Nc3c2nnn3[C@@H](C)c2ccc(Cl)cc2)c2cc(Cl)ccc21 | > 10000 | > 5000 | 20 | 63 | > 5000 |
| C[C@@H](c1ccc(Cl)cc1)n1nnc2c1NC(=O)C[C@]21C(=O)N(Cc2ccc(F)cc2)c2ccc(Cl)cc21 | > 10000 | 10000 | 48 | 160 | 5000 |
| CCN1C(=O)[C@]2(CC(=O)Nc3c2nnn3[C@@H](C)c2ccc(Cl)cc2)c2cc(Cl)ccc21 | > 10000 | > 5000 | 6 | 24 | 2500 |
| COC(=O)CN1C(=O)[C@]2(CC(=O)Nc3c2nnn3[C@@H](C)c2ccc(Cl)cc2)c2cc(Cl)ccc21 | > 10000 | > 5000 | 11 | 77 | > 5000 |
| CC(C)CN1C(=O)[C@]2(CC(=O)Nc3c2nnn3[C@@H](C)c2ccc(Cl)cc2)c2cc(Cl)ccc21 | > 10000 | > 5000 | 20 | 150 | 1300 |
| C[C@@H](c1ccc(Cl)cc1)n1nnc2c1NC(=O)C[C@]21C(=O)N(CCN2CCOCC2)c2ccc(Cl)cc21 | > 10000 | > 5000 | 17 | 75 | > 5000 |
| C[C@@H](c1ccc(Cl)cc1)n1nnc2c1NC(=O)C[C@]21C(=O)N(Cc2ccccn2)c2ccc(Cl)cc21 | > 10000 | > 5000 | 3 | 20 | > 5000 |
| C[C@@H](c1ccc(Cl)cc1)n1nnc2c1NC(=O)C[C@]21C(=O)N(Cc2ccc(Cl)nc2)c2ccc(Cl)cc21 | > 10000 | > 5000 | 6 | 78 | > 5000 |
| CNCCN1C(=O)[C@]2(CC(=O)Nc3c2nnn3[C@@H](C)c2ccc(Cl)cc2)c2cc(Cl)ccc21 | > 10000 | > 5000 | 22 | 120 | > 5000 |
| C[C@@H](c1ccc(Cl)cc1)n1nnc2c1NC(=O)C[C@]21C(=O)N(Cc2ccc(Cl)c(F)c2)c2ccc(Cl)cc21 | > 10000 | 5100 | 290 | 4000 | 1500 |
| C#CCN1C(=O)[C@]2(CC(=O)Nc3c2nnn3[C@@H](C)c2ccc(Cl)cc2)c2cc(Cl)ccc21 | > 10000 | > 5000 | 3 | 69 | > 5000 |
| CC(C)N1C(=O)[C@]2(CC(=O)Nc3c2nnn3[C@@H](C)c2ccc(Cl)cc2)c2cc(Cl)ccc21 | > 10000 | > 5000 | 9 | 23 | 5700 |
| C[C@@H](c1ccc(Cl)cc1)n1nnc2c1NC(=O)C[C@]21C(=O)N(CCO)c2ccc(Cl)cc21 | > 10000 | > 5000 | 10 | 37 | > 5000 |
| C[C@@H](c1ccc(Cl)cc1)n1nnc2c1NC(=O)C[C@]21C(=O)N(CCCCCCCCN(C)C)c2ccc(Cl)cc21 | > 10000 | > 5000 | 42 | 490 | > 5000 |
